The source of these data is ChEMBL document CHEMBL3425447, “Discovery of Orally Available Runt-Related Transcription Factor 3 (RUNX3) Modulators for Anticancer Chemotherapy by Epigenetic Activation and Protein Stabilization” (J Med Chem, 2015).

For orientation: IC50 means the concentration at which inhibition is half-maximal. The GI50 is the concentration at which growth is held to half of that of the control. A higher GI50 goes with lower sensitivity of the cells. As a reminder, the inhibition in vivo is the percentage by which the read-out fell short of the control.

In one data set the target is Histone deacetylase. Briefly: Inhibition of HDAC in human HeLa cell nuclear extract using Fluor de Lys as substrate incubated with compound for 30 mins by microtiter-plate reading flourimeter analysis. Format: protein assay.
For data set [1], the system named is HEK293. Briefly: Induction of myc-tagged RUNX3 acetylation in human HEK293 cells assessed as acetylated RUNX3 level at 1 uM after 24 hrs by immunoprecipitation analysis relative to TSA. Format: functional. The gist of the method:
(§1)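 HEK293 cells (DMEM, 10% FBS) transfected with myc-RUNX3 vector using Lipofectamine 2000. Next day treated at 1 µM for 24 h. Lysates (HEPES pH 7.5, NP-40 buffer) immunoprecipitated with anti-myc antibody and protein G beads at 4°C. Immunoprecipitates western-blotted with anti-acetylated lysine antibody; relative acetylated RUNX3 quantified.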

The nature of data set [2]: Metabolic stability in mouse liver microsomes assessed as compound remaining at 1 uM after 30 mins byLC-ESI/MS/MS analysis in presence of NADPH. Format: ADME. The settings on record: read-out: Stability. The gist of the method:
(§2)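 Compound at 1 µM incubated in triplicate with pooled mouse liver microsomes (0.5 mg/ml final) in 0.1 M potassium phosphate, pH 7.4, at 37°C, with or without 1 mM NADPH. Reactions stopped at 0 and 30 min with ice-cold acetonitrile containing internal standard. After centrifugation, supernatant analyzed by LC-ESI/MS/MS; percent remaining from analyte/IS peak-area ratios. Buspirone served as positive control.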
(Microsomes from liver hold many membrane-bound enzymes, among them those of drug oxidation.)

Data set [3] in a line: Metabolic stability in mouse liver microsomes assessed as compound remaining at 1 uM after 30 mins by LC-ESI/MS/MS analysis in absence of NADPH. Type of data set: ADME. Conditions: read-out: Stability. A digest of the protocol:
as §2

Another data set relates to NCI-H23. The experiment in a line: Growth inhibition of human NCI-H23 cells after 5 days by sulforhodamine B assay. Type of data set: functional. Conditions: NCI-H23, 120 h. In general terms: In SRB staining, fixed cells bind dye roughly in proportion to their protein.
The nature of data set [4]: Growth inhibition of human HCT15 cells after 5 days by sulforhodamine B assay. Type of data set: functional. Conditions: HCT-15, 120 h.
A further data set deals with MDA-MB-231. Briefly: Growth inhibition of human MDA-MB-231 cells after 5 days by sulforhodamine B assay. Type of data set: functional. Conditions: MDA-MB-231, 120 h.
Data set [5] relates to HEK293. Briefly: Induction of myc-tagged RUNX3 acetylation in human HEK293 cells assessed as RUNX3 level at 1 uM after 24 hrs by immunoprecipitation analysis relative to TSA. Format: functional. A digest of the protocol: as §1
Data set [6] is described as follows: Growth inhibition of human PC3 cells after 5 days by sulforhodamine B assay. Format: functional. Conditions: PC-3, 120 h.
In the next data set the test system is C2C12. Briefly: Induction of RUNX transcriptional activation in mouse C2C12-6xOSE2 cells at 1 uM after 24 hrs by luciferase reporter assay relative to FGF-2. Type of data set: functional. The gist of the method:
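C2C12-6xOSE stable cells grown in DMEM with 10% FBS at 37°C, 5% CO2. Seeded at 1 × 10^4 cells/well; next day treated with compound or FGF-2 (1 µM each). After 24 h, luciferase measured with Bright-Glo. Activity expressed as percent of the FGF-2 positive-control response.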
For orientation: A reporter such as luciferase makes a cellular process visible.

Data set [7] in a line: Growth inhibition of human NUGC3 cells after 5 days by sulforhodamine B assay. Format: functional. The settings on record: NUGC-3, 120 h.
A further data set relates to ACHN. Briefly: Growth inhibition of human ACHN cells after 5 days by sulforhodamine B assay. Format: functional. Conditions: 120 h.
The subject of another data set is NCI-H460. Briefly: Antitumor activity against human NCI-H460 cells xenografted in BALB/c nude mouse assessed as reduction in tumor weight at 20 mg/kg, po administered daily for 2 weeks measured every 2 or 3 days for 14 days. Format: functional. The gist of the method: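 Female SPF BALB/c nude mice, 6 weeks old, injected subcutaneously in the flank with NCI-H460 cells (3 × 10^7/animal). At tumor volume 50–80 mm3, randomized four per group. Dosed orally at 20 mg/kg in 10% DMAC/10% Tween 80 in saline, daily for two weeks, versus vehicle control. Tumor length and width measured by caliper three times weekly; body weight monitored.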

The nature of data set [8]: Metabolic stability in rat liver microsomes assessed as compound remaining at 1 uM after 60 mins by LC-ESI/MS/MS analysis in presence of UDPGA. Type of data set: ADME. Conditions: read-out: Stability. The gist of the method: (§3)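 Rat or human liver microsomes (0.5 mg/ml) incubated with test compound (1 µM) at 37°C for 60 min, with or without NADPH or UDPGA cofactor, n = 2–3. Percent parent remaining quantified by LC-ESI/MS/MS.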

The nature of data set [9]: Metabolic stability in rat liver microsomes assessed as compound remaining at 1 uM after 60 mins by LC-ESI/MS/MS analysis in absence of NADPH. The settings on record: read-out: Stability. Format: ADME. The gist of the method: as §3
Data set [10] can be described thus: Metabolic stability in rat liver microsomes assessed as compound remaining at 1 uM after 60 mins byLC-ESI/MS/MS analysis in presence of NADPH. Type of data set: ADME. The settings on record: read-out: Stability. A digest of the protocol:
as §3

Data set [11] in a line: Retention time of the compound by HPLC analysis. Format: physicochemical.
Data set [12] can be described thus: Metabolic stability in rat liver microsomes assessed as compound remaining at 1 uM after 60 mins by LC-ESI/MS/MS analysis in absence of UDPGA. Format: ADME. The settings on record: read-out: Stability. A digest of the protocol:
as §3

The structures appear in SMILES notation.

In the case of `CCc1ccc(CCn2cccc(/C=C/C(=O)NO)c2=O)cc1`, the IC50 at Histone deacetylase is 0.07 µM. In addition, the “fold change (FC)” value was found to be 0.2 with HEK293 [1] and 0.4 in the data set on HEK293 [5]. The remaining at 0.5 h, 1 µM in data set [2] stood at 11.1%; in data set [3], 96.5%. Moreover, the GI50 worked out at 0.69 µM with NCI-H23; 0.69 µM in [4]; 0.72 µM with MDA-MB-231; 0.53 µM in data set [6]; 0.74 µM in data set [7]; 0.7 µM with ACHN. Further, the Activity with C2C12 stood at 106%.

In the case of `O=C(CCC1=CCN(Cc2ccc(Br)cc2)C1=O)NO`, the inhibition in vivo at 20 mg/kg in the data set with NCI-H460 was found to be 37.9%.

On to `COc1cccc(CCCn2cccc(/C=C/C(=O)NO)c2=O)c1`, for which the remaining at 1 h, 1 µM in [8] was found to be 45.7%; in data set [9] it was 116%; in data set [10], 72.7%; in data set [12], 81.3%. The IC50 at Histone deacetylase came out at 0.03 µM. The “fold change (FC)” value is 0.8 with HEK293 [1] and 1.1 with HEK293 [5]. The remaining at 0.5 h, 1 µM in data set [2] stood at 88.4%; in data set [3] it was 110%. Also, the GI50 stood at 0.87 µM in the data set on NCI-H23; 1.59 µM in [4]; 0.72 µM with MDA-MB-231; 0.7 µM in [6]; 1.05 µM in data set [7]; 0.76 µM with ACHN. Also, the Retention_time in data set [11] turned out to be 11.335 min. In the data set on C2C12, the Activity is listed as 142.1%.

For `O=C(/C=C/c1cccn(CCCc2cccc(Br)c2)c1=O)NO`, the IC50 at Histone deacetylase was 0.1 µM. Moreover, the “fold change (FC)” value with HEK293 [1] was found to be 0.4; in the data set with HEK293 [5] it was 0.7. Besides, the figures for the remaining at 0.5 h, 1 µM in data set [2] and in data set [3] were 20.7% and 96.7%, respectively. Also, the GI50 came out at 1.22 µM with NCI-H23; 1.16 µM in data set [4]; 1.85 µM with MDA-MB-231; 1.26 µM in data set [6]; 1.2 µM in [7]; 0.74 µM in the data set on ACHN. This compound gave an Activity in the data set with C2C12 of 100.8%.

`CCOc1ccc(CCn2cccc(/C=C/C(=O)NO)c2=O)cc1`: the IC50 at Histone deacetylase is 0.07 µM. Besides, the “fold change (FC)” value with HEK293 [1] worked out at 0.2; with HEK293 [5] it was 0.8. In addition, the remaining at 0.5 h, 1 µM was 59.6% in data set [2] and 105% in data set [3]. The GI50 amounted to 1.05 µM in the data set on NCI-H23; 1 µM in data set [4]; 2.05 µM in the data set on MDA-MB-231; 0.14 µM in data set [6]; 1.28 µM in data set [7]; 2.34 µM in the data set with ACHN. The compound further returned an Activity with C2C12 of 119.5%.

As to `CC(C)(C)c1ccc(CCn2cccc(/C=C/C(=O)NO)c2=O)cc1`, at Histone deacetylase, the IC50 was determined as 0.11 µM. For the same compound, the results for the “fold change (FC)” value in the data set with HEK293 [1] and with HEK293 [5] were 0.1 and 1.2, respectively. Further, the remaining at 0.5 h, 1 µM in [2] amounted to 28.3%; in [3], 103%. Moreover, the GI50 stood at 0.91 µM in the data set on NCI-H23; 0.71 µM in data set [4]; 0.84 µM in the data set with MDA-MB-231; 0.5 µM in data set [6]; 0.47 µM in data set [7]; 0.7 µM in the data set with ACHN. In the data set on C2C12, this compound displayed an Activity of 104.7%.

For the compound `COc1cccc(Cn2cccc(/C=C/C(=O)NO)c2=O)c1`, at Histone deacetylase, the IC50 was found to be 0.15 µM. Further, the “fold change (FC)” value is 17 in the data set on HEK293 [1] and 2 in the data set on HEK293 [5]. The remaining at 0.5 h, 1 µM in [2] was 61.5%; in data set [3] it was 98.6%. The GI50 amounted to 2.69 µM in the data set on NCI-H23; 2.6 µM in data set [4]; 3.18 µM in the data set on MDA-MB-231; 1.82 µM in data set [6]; 1.69 µM in data set [7]; 1.26 µM with ACHN. In the data set on C2C12, this compound returned an Activity of 200%.

Regarding `CCOc1ccccc1CCCn1cccc(/C=C/C(=O)NO)c1=O`, the IC50 at Histone deacetylase worked out at 0.05 µM. The “fold change (FC)” value in the data set on HEK293 [1] is recorded as 37.2; with HEK293 [5], 13.7. Also, the remaining at 0.5 h, 1 µM in data set [2] stood at 31.5%; in data set [3], 104%. Moreover, the GI50 with NCI-H23 amounted to 0.46 µM; in data set [4], 0.66 µM; in the data set with MDA-MB-231 it was 0.56 µM; in [6], 0.18 µM; in [7] it was 0.47 µM; with ACHN it was 0.32 µM. For the same compound, the Retention_time in data set [11] worked out at 12.367 min. Moreover, the Activity with C2C12 is recorded as 105.5%.
